The record followed here is ChEMBL document CHEMBL1130162, “Structure-activity relationships of cysteine-lacking pentapeptide derivatives that inhibit ras farnesyltransferase” (J Med Chem, 1997).

Usually IC50 stands for the midpoint of a concentration-inhibition curve. High values mean weaker potency, low ones greater potency.

Test [1] addresses T1, Protein farnesyltransferase (Rattus norvegicus, UniProt Q02293+Q04631). As to the kind of experiment: Inhibition of rat brain farnesyltransferase in 50 mM HEPES buffer. In a few lines:
(§1)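 40-fold purified rat brain FTase at pH 7.4 with 1.2 mM MgCl2, leupeptin, pepstatin and PMSF. Substrates: [1-3H]farnesyl pyrophosphate (0.12 μM final) and biotinyl-aminoheptanoyl-TKCVIM peptide (0.1 μM final). Compounds were serially diluted from DMSO and incubated 30 min at 37 °C. Stopped with streptavidin beads in acidic Mg acetate/BSA and scintillation counted.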

The target in test [2] is T1, Protein farnesyltransferase. As to the kind of experiment: Inhibition of rat brain farnesyltransferase in 5 mM potassium phosphate and 50 mM HEPES buffer. In outline:
as §1

For test [3] the target is unchanged. The test is described as follows: Inhibition of rat brain farnesyltransferase in 30 mM potassium phosphate buffer. In a few lines:
as §1

Test [4] shares this target. As to the kind of experiment: Inhibitory concentration against rat brain farnesyltransferase. In a few lines:
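Rat brain FTase (40-fold purified), pH 7.4, in 30 mM potassium phosphate, 5 mM phosphate plus 50 mM Hepes, or 50 mM Hepes. Buffer also held 7 mM DTT, 1.2 mM MgCl2 and protease inhibitors. Final substrates were 0.12 μM [1-3H]FPP and 0.1 μM biotinyl-aminoheptanoyl-TKCVIM, with inhibitor varied from DMSO stock. Reaction ran 30 min at 37 °C, was stopped with streptavidin beads, and was counted by scintillation proximity. Generally n = 2.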

Test [5] has as its target geranylgeranyltransferase type-I (Rattus norvegicus, UniProt P53610+Q04631). As to the kind of experiment: Inhibition of rat brain Geranylgeranyl transferase type I. The settings on record: in the assay text read “rat” for “rat brain”. In a few lines: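 Rat GGTase-I expressed in Sf9 cells, assayed like the FTase test. Substrates were geranylgeranyl pyrophosphate and biotinyl-aminoheptanoyl-Thr-Lys-Cys-Val-Ile-Leu, with inhibitor varied from DMSO stock. Incubation at 37 °C. Streptavidin bead capture with radioactivity count as the read-out.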

For test [6], the target named is Protein farnesyltransferase (Homo sapiens, UniProt P49354+P49356). The test is described as follows: Inhibition of human farnesyltransferase. It is filed as protein-complex assay.

As to `CCOP(=O)(Cc1ccc(CC(NC(=O)[C@@H](Cc2cnc[nH]2)NC(=O)OCc2ccccc2)C(=O)N[C@H](COCc2ccccc2)C(=O)N[C@H](Cc2c[nH]c3ccccc23)C(=O)N[C@@H](C)C(N)=O)cc1)OCC` (some centres not stated), the concentration for half-maximal inhibition (IC50) in test [1] stood at 75 nM; in test [2] it was 49 nM; in test [3] it was 25 nM.

Consider `C[C@H](NC(=O)[C@@H](Cc1c[nH]c2ccccc12)NC(=O)[C@@H](COP(=O)(O)O)NC(=O)[C@@H](Cc1ccc(OCc2ccccc2)cc1)NC(=O)[C@@H](Cc1cnc[nH]1)NC(=O)OCc1ccccc1)C(N)=O`, for which the IC50 came out at 660 nM in test [1], 360 nM in test [2] and 240 nM in test [3].

As to `C[C@H](NC(=O)[C@@H](Cc1c[nH]c2ccccc12)NC(=O)[C@@H](COCc1ccccc1)NC(=O)[C@@H](Cc1ccc(OP(=O)(O)O)cc1)NC(=O)[C@@H](Cc1c[nH]cn1)NC(=O)OCc1ccccc1)C(N)=O`, the figures for the IC50 in test [1], in test [2] and in test [3] were 6 nM, 9 nM and 13 nM, respectively.

As to `C[C@H](NC(=O)[C@@H](Cc1c[nH]c2ccccc12)NC(=O)[C@@H](COCc1ccccc1)NC(=O)C(Cc1ccc(CP(=O)(O)O)cc1)NC(=O)[C@@H](Cc1cnc[nH]1)NC(=O)OCc1ccccc1)C(N)=O` (some centres not stated), the IC50 was 190 nM in test [1], 280 nM in test [2] and 200 nM in test [3].

With `C[C@@H](NC(=O)[C@H](Cc1c[nH]c2ccccc12)NC(=O)[C@H](COCc1ccccc1)NC(=O)[C@H](Cc1ccc(O)cc1)NC(=O)[C@H](Cc1c[nH]cn1)NC(=O)OCc1ccccc1)C(N)=O` (single isomer, unassigned), the concentration for half-maximal inhibition (IC50) in test [4] was found to be 35 nM; in test [1], 510 nM; in test [2] it was 102 nM; in test [3], 35 nM.

As to `C[C@@H](NC(=O)[C@H](Cc1c[nH]c2ccccc12)NC(=O)[C@H](COCc1ccccc1)NC(=O)[C@H](Cc1ccc(OCc2ccccc2)cc1)NC(=O)[C@H](Cc1c[nH]cn1)NC(=O)OCc1ccccc1)C(N)=O` (single isomer, unassigned), the 50% inhibitory concentration (IC50) in test [4] worked out at 20 nM; in test [1], 1600 nM; in test [2], 76 nM; in test [5] it was 1250 nM; in test [3], 20 nM; in test [6] it was 10 nM.
